Rce1 inhib: yeast Rce1p protease inhibitors, primary screen, biochemical, fluorescence, cell-free homogeneous; yeast membranes, quenched prenylated peptide cleavage fluorescence; actives 0.27% (n = 290,000); calls only; AID 2563, 2010;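 active means fall in fluorescence gain of 50% or more versus controls, with final raw signal at or below 3038400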;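 further: plate controls were neutral control wells for no effect and wells lacking membranes for full effect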
Target sequence (Q03530 whole entry, looked up): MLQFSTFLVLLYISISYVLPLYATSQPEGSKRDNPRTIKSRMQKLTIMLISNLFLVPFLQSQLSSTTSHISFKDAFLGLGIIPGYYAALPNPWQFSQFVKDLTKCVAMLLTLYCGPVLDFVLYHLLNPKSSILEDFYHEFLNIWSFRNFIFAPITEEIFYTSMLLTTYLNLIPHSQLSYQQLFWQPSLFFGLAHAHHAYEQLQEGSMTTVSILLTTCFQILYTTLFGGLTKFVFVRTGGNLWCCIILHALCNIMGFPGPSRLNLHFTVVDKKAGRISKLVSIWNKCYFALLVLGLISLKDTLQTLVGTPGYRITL
Rev-erbA mod: modulators of Rev-erb alpha DNA binding, primary screen, biochemical, FITC-DNA, fluorescence polarization, uHTS; actives 0.79% (n = 370,000); Nuclear receptor subfamily 1 group D member 1 (Homo sapiens), P20393; Rev-erbα–FITC-DNA binding, 90 min; activity, % at 10 µM; AID 1259318, 2017;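 active means activity above about 14%, limit read from the data; passing the limit was not always enough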;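 further: 0% = DMSO wells with 35 nM protein and 100% = DMSO wells with 750 nM protein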
MIN6 prolif: inducers of MIN6 beta-cell proliferation, primary screen, ATP luminescence, uHTS; MIN6 cells proliferation, ATPlite luminescence, 48 h; cells starved in 0.2% serum; 100% = growth in 10% serum; proliferation, % at 10 µM; actives 0.29% (n = 330,000);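 active means compounds whose signal lies at least 3.5 SD above the mean of all wells on their plate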;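 further: 0% = DMSO-treated cells in low-serum medium and 100% = 10% serum control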
CR mimetic SO: reduction of superoxide in aged yeast, primary screen, HTS. S. cerevisiae aged cells, superoxide DHE fluorescence; active compounds read low. superoxide response (% of plate mean), % at 10 µM. actives 0.18% (n = 330,000). AID 2690, 2010;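 active means superoxide response under a set limit, about three screen SD below normal, cut at about 65% in these data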;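 further: yeast aged for seven days with compound at 30 °C before DHE staining; 100% = average MFI of all compound-treated wells on the plate with controls excluded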
PG9 Ab binder: binders of HIV-1 gp120 antibody PG9, primary screen, biochemical, TR-FRET | TR-FRET gp120-PG9 antibody binding | HIV-1 gp120 / PG9 antibody interaction | actives 0.43% (n = 360,000) | inhibition, % at 6.7 µM; in the data active means inhibition above about 8.5%
UCH37 DUB inh: inhibitors of human UCH37 deubiquitinase, primary screen, biochemical, Ub-AMC cleavage, fluorescence; purified proteasome/UCH37; inhibition, % (test concentration not listed); actives 0.33% (n = 330,000);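 active means mean inhibition over replicate wells above about 20%, limit read from the data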;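 further: 0% = compound-free wells with enzyme and 100% = wells lacking proteasome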
Target sequence (Q9Y5K5 whole entry, looked up): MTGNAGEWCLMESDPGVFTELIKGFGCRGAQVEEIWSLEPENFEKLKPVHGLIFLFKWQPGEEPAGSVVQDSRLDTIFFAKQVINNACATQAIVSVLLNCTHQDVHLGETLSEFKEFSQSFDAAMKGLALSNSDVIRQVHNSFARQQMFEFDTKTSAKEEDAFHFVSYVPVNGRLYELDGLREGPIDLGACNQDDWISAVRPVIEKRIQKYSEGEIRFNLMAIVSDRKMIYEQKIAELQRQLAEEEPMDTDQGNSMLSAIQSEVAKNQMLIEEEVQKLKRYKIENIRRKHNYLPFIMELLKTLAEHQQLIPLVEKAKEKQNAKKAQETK
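Material: human UCH37 enzyme supplied as purified proteasome complex / Amount: 0.15 nM proteasome as dispensed / Buffer or medium: pH 7.4 Tris-HCl (50 mM) with ovalbumin, ATP-MgCl2, DTT / Times: preincubation 30 min, reaction 25 min, room temperature / Technique: AMC fluorescence from Ub-AMC cleavage, excitation 355 nm, emission 460 nm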
NR1D1 mod conf: modulators of Rev-erb alpha DNA binding, confirmation, biochemical, FITC-DNA, fluorescence polarization, single point | shares compounds with Rev-erbA mod | 90 min | activation, % at 25 µM | actives 61% (n = 3,000) | AID 1259319, 2017;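 active means activation at or above a set limit, or at least 3 SD above the negative control mean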;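 further: 0% = 35 nM protein with DMSO and 100% = 750 nM protein high control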
RORg DNA counter: modulation of RORgamma DNA binding, dose response, counter-screen for Rev-erb alpha modulator project, biochemical, fluorescence polarization, FITC-DNA. purified RORgamma protein-FITC-DNA binding. shares compounds with Rev-erbA mod. IC50, µM. AID 1259320, 2017. actives 8% (n = 910);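 active means Compounds whose fitted half-maximal concentration for disrupting protein-DNA binding is below 10 micromolar; the record names Rev-erb in its text, so the target is in doubt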
The depositor's hits bear a star; i = inactive; . = no result shown. Only some compounds are listed: those with a hit (about 1.9% of all), similar ones and a draw of the others.

SMILES | Rce1 inhib | Rev-erbA mod | MIN6 prolif | CR mimetic SO | PG9 Ab binder | UCH37 DUB inh | NR1D1 mod conf | others
Cn1c(SCC(=O)c2ccc3c(c2)NC(=O)CO3)nc2ccccc21 | i | 35.9* | -1.9 | 107.5 | 7.9 | 1.5 | 24.2*
O=C(Nc1cccnc1)c1sc2cccc(F)c2c1Cl | i | 3.5 | 0.2 | 98.1 | 0.2 | 2.9 | .
Cc1ccc(S(=O)(=O)c2nnn3c2nc(Nc2cccc(C)c2)c2ccccc23)cc1 | i | 28.5* | -0.9 | 111.9 | -0.1 | -95.9 | 14.1
CC(=NNc1ccc(S(=O)(=O)N2CCOCC2)cc1[N+](=O)[O-])C(C)C | . | . | . | . | . | 5.6 | .
Cc1nn(C)cc1NC(=O)C[C@H]1CC[C@H]2[C@@H](COc3ccc(NC(=O)Nc4ccccc4)cc3C(=O)N2C)O1 | . | 42.4* | . | . | . | . | 21.2*
CCN1C(=O)C(=CC=CN(C)c2ccccc2)SC1=S | . | 42.5* | . | . | -1.9 | . | 45.9* | RORg DNA counter=>40
CC(NC(=O)c1ccc(-c2cc(C(F)(F)F)ccc2Cl)o1)c1ccccc1 (stereo not given) | i | 30.2* | -0.4 | 100.6 | 3.7 | 2.4 | 45.4* | RORg DNA counter=0.782*
COc1cccc(-c2cc(C(F)(F)F)n3ncc(C(=O)O)c3n2)c1 | i | -3.5 | 2.3 | 102.7 | 0.0 | 18.1 | .
Cc1ccccc1N(CC(=O)NN=Cc1ccc(N(C)C)cc1)C(=O)c1ccccc1 | . | . | . | . | . | -71.4 | .
CC(=NNc1ccc([N+](=O)[O-])cc1[N+](=O)[O-])c1cccnc1 | . | . | . | . | . | 4.2 | .
Cc1cc(C)c2cc(C#N)c(SCC(=O)Nc3cc(C)on3)nc2c1 | i | 104.8* | 0.0 | 110.6 | 2.1 | -3.1 | 48.8* | RORg DNA counter=>40
Oc1c(Br)cc(Br)c2cccnc12 | . | -5.0 | . | . | -0.4 | . | .
COc1c(O)cccc1[C@@H](O)C1CCN(CCc2ccc(F)cc2)CC1 | i | 18.6* | 0.0 | 92.7 | 1.1 | 1.2 | 6.0
COc1cccc(C(=O)CSc2nnc(-c3cc(OC)cc(OC)c3)o2)c1 | i | 27.3* | -2.8 | 94.2 | -0.8 | 1.9 | 35.6* | RORg DNA counter=>40
CCOC(=O)c1c(-c2cccs2)csc1NC(=O)c1ccco1 | i | 35.8* | -4.0 | 84.2 | -2.4 | -63.6 | 10.9
COc1ccc(O)c(C=NNC(=O)c2ccc(CSc3nc(C)cc(C)n3)cc2)c1 | . | . | . | . | . | -0.3 | .
O=C(O)c1cc(O)c2c(c1)[C@@H]([C@H]1c3cc(C(=O)O)cc(O)c3C(=O)c3c(O[C@H]4O[C@H](CO)[C@@H](O)[C@H](O)[C@H]4O)cccc31)c1cccc(O[C@H]3O[C@H](CO)[C@@H](O)[C@H](O)[C@H]3O)c1C2=O | . | -36.3 | . | . | . | . | .
C=CCN1C=C/C(=C\C=C(C#N)C#N)c2ccccc21 | i | -27.7 | -3.3 | 120.2 | -6.2 | 6.7 | .
Cc1cc(C)cc(N=Cc2ccc([N+](=O)[O-])s2)c1 | i | -0.9 | -7.0 | 75.9 | -0.1 | 10.4 | .
O=[N+]([O-])c1cc(C=NO)ccc1Oc1ccc(F)cc1 | . | . | . | . | . | 4.3 | .
Cc1[nH]n(C(N)=S)c(=O)c1N=Nc1cc(-c2ccc(Br)cc2)[nH]n1 | i | 14.0* | -1.5 | 126.9 | 1.1 | 6.8 | 11.6
Cc1ccccc1-c1nc2sc(C)c(C)c2c(=O)o1 | i | 18.0* | -0.6 | 118.4 | 1.7 | 5.6 | 0.1
CCOc1ccc(-c2nnn(CC(=O)c3cc(OC)ccc3OC)n2)cc1 | i | 18.9* | -1.4 | i | -1.9 | -101.0 | 4.8
CCCNC(=O)c1cc(-c2ccccc2)c(N2CCCCC2)s1 | i | 93.4* | -0.3 | 101.5 | 2.6 | 1.2 | 27.3*
CCN(CC)c1ccc(/C=C/c2cccc[n+]2C)c(OC)c1 | i | 52.6* | -4.1 | 93.3 | -28.0 | . | 55.7* | RORg DNA counter=>40
SMILES | Rce1 inhib | Rev-erbA mod | MIN6 prolif | CR mimetic SO | PG9 Ab binder | UCH37 DUB inh | NR1D1 mod conf | others
Cc1oc(C=NNC(=O)CN(c2ccccc2Cl)S(C)(=O)=O)cc1Br | . | . | . | . | . | 4.7 | .
COc1ccc(-n2c(COc3ccc(Cl)cc3)nnc2SCC(=O)c2ccc(-c3ccccc3)cc2)cc1 | . | 22.5* | . | . | . | . | 2.3
Cc1ccnc(NC(=O)c2cc(-c3ccc(Cl)s3)nc3ccccc23)c1 | i | 24.4* | -3.7 | 89.8 | -3.5 | -54.2 | -6.0
O=C(O)c1cc(-c2cccs2)nc2ccc(F)cc12 | i | -1.0 | 0.1 | 102.0 | 4.2 | i | .
COc1ccc(-c2cc(-c3cccs3)c(C#N)c(SCC(=O)NCc3ccccc3)n2)cc1 | i | 52.1* | -0.1 | 117.1 | 1.4 | -28.5 | 26.1*
N#CCCN(CCC#N)S(=O)(=O)c1ccc(C(=O)Nc2nc(-c3ccccc3)c(C(=O)c3ccccc3)s2)cc1 | i | 189.0* | -4.1 | 99.4 | 0.9 | -2.1 | 176.8* | RORg DNA counter=4.07*
CCC(=NOC(=O)c1ccc(OC(C)C)cc1)c1ccc(C)cc1 | . | . | . | . | . | -1.9 | .
COc1cccc(NC(=S)Nc2cc(C)cc(C)n2)c1 | i | 31.1* | -2.8 | 95.1 | -0.8 | 5.4 | 7.6
O=C(OC1CCCCC1)c1cc2ccccc2oc1=O | i | -0.8 | -1.4 | 126.1 | -0.2 | -16.6 | .
COc1ccc(/C=C2\Oc3cc(OC(=O)N4CCOCC4)ccc3C2=O)c(OC)c1 | i | 22.1* | -2.5 | 89.5 | -1.7 | -7.9 | 8.7
COc1ccccc1N1C(=O)c2cccc3c(N(C)CCO)ccc(c23)C1=O | i | 29.9* | -0.5 | 101.2 | -4.5 | . | 36.7* | RORg DNA counter=>40
COc1ccc(S(=O)(=O)N2CCc3ccccc32)cc1C(=O)Nc1ccc(NC(C)=O)cc1 | . | 57.5* | -5.1 | 87.9 | 0.7 | . | 41.4* | RORg DNA counter=>40
Cc1[nH]c2ccccc2c1C=NNc1ccc([N+](=O)[O-])cc1S(=O)(=O)Nc1ccc(Cl)cc1 | . | . | . | . | . | 10.7 | .
O=C(NN=Cc1cccc(Cl)c1Cl)Nc1ccccc1 | . | . | . | . | . | 0.2 | .
C=CCNC(=S)N=c1ccccn1C | . | . | . | . | . | 6.2 | .
Cc1cccc(CSc2nc3c(cc2C#N)CCC3)c1 | i | 47.2* | -1.2 | 106.2 | 0.2 | 2.9 | 29.9*
CCN1/C(=C/c2ccc3cc(C)cc(C)c3[n+]2CC)Sc2cc(C)ccc21 | . | 30.9* | . | . | -6.5 | 9.3 | 37.4* | RORg DNA counter=i
CC(C)c1ccc(C=NNC(=O)CCNC(=O)c2ccccc2)cc1 | . | . | . | . | . | 2.0 | .
CCOC(=O)Cn1c(-c2nonc2NC(=O)c2ccccc2F)nc2ccccc21 | i | 27.0* | -2.1 | 106.6 | -0.2 | -8.4 | 14.9
